Measured values published in ChEMBL document CHEMBL1149125, “Synthesis and biological evaluation in human monocyte-derived macrophages of N-(N-acetyl-L-cysteinyl)-S-acetylcysteamine analogues with potent antioxidant and anti-HIV activities” (2004).

Test: Effective dose against human immuno deficiency virus-1/Ba-L in vitro in human monocyte-derived macrophages (MDM) cells
Assay type: functional
Conditions: for EC50: read-out: ED50 (the source's name)
Summary of the method: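 Primary human monocytes (elutriated, ≥95% pure) differentiated 7 days into MDM in DMEM/10% heat-inactivated FCS; 1 million cells pretreated 1 h with a range of concentrations, then infected with HIV-1/BaL (10 000 TCID50, moi 0.01) for 24 h at 37 °C, washed, refed; medium and drug renewed twice weekly. Supernatant RT activity summed as cumulative RT; ED50/70/90 by Chou software; triplicate, two donors.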

SMILES	ED70	ED90	EC50
CC(=O)N[C@@H](CS)C(=O)NCCSC(C)=O	80 µM	195 µM	45 µM
CC(=O)N[C@@H](CS)C(=O)NCCSC(=O)C(C)(C)C	185 µM	270 µM	145 µM
CC(=O)N[C@@H](CSC(=O)c1ccccc1)C(=O)NCCSC(=O)C(C)C	205 µM	285 µM	165 µM
CC(=O)N[C@@H](CSC(C)=O)C(=O)NCCSC(=O)C(C)C	55 µM	80 µM	45 µM
CC(=O)N[C@@H](CS)C(=O)NCCSC(=O)C(C)C	175 µM	380 µM	110 µM
CC(=O)N[C@@H](CS)C(=O)NCCS	75 µM	200 µM	40 µM
